According to ChEMBL document CHEMBL1130396, “Angiotensin analogues palmitoylated in positions 1 and 4” (J Med Chem, 1997):
Where a SMILES comes first, the peptide text is derived from it. [ ]: non-standard residue; d: D form. The star is where a group is joined. X1 = CCCCCCCCCCCCCCCC(=O)OCCC(=O)*; Palmitoyl = CCCCCCCCCCCCCCCC(=O)*; X2 = CCCCCCCCCCCCCCCCCC*; Sar = CNCC(=O)O

Key:
[1] = target: T1, Type-1 angiotensin II receptor (Oryctolagus cuniculus, UniProt P34976); assay: Negative log of the dose of antagonist (compound) that reduces response of a double dose of […] to that of a single dose, on rabbit aorta; format: functional, tissue-based; settings: for Kb: read-out: pA2 (converted)
T1 sequence (P34976 whole entry): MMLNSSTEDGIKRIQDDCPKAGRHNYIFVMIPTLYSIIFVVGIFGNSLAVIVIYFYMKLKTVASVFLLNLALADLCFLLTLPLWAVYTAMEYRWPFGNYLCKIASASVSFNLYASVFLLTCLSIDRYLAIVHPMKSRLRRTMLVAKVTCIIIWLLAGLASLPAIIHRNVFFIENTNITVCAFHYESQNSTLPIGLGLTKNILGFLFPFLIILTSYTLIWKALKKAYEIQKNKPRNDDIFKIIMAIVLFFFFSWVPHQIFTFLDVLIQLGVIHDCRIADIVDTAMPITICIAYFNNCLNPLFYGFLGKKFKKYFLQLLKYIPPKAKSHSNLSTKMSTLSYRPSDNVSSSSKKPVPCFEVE
Procedure, shortened: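 Rabbit thoracic aorta rings in oxygenated Krebs, pH 7.4, at 37 °C under 2 g tension were preincubated 10 min with single antagonist concentrations. Ang concentration-response curves were then run with and without antagonist. pA2 came from Schild plot, or was estimated from lower doses for long-acting analogues. Duration was followed by Ang curves at 30 min, 1.5 h and 3 h, washing every 20 min. At least three evaluations were done.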

[2] = target: T2, Type-1 angiotensin II receptor (Bos taurus, UniProt P25104); assay: Dissociation constant for [125 I] Ang binding to type 1 Angiotensin II receptor of bovine adrenocortical membranes
T2 sequence (P25104 whole entry): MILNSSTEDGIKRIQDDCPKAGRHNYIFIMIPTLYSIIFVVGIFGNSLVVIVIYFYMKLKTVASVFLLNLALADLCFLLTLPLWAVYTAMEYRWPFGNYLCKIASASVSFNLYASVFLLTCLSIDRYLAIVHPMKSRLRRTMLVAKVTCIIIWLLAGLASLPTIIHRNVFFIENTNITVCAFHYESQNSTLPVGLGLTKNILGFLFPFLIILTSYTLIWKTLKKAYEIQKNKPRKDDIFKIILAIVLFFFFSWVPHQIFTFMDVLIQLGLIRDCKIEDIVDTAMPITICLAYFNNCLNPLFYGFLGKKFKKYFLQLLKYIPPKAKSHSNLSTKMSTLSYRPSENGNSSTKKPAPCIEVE

Oryctolagus cuniculus = species on record: Oryctolagus cuniculus; assay: Negative log of the dose of agonist that produces half-maximal contraction on rabbit aorta; format: functional
Procedure, shortened: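 New Zealand rabbit thoracic aorta rings (5 mm) were held in oxygenated Krebs, pH 7.4, at 37 °C under 2 g tension and equilibrated for 90 min. Isometric contractions were recorded. Cumulative dose-response curves (5 × 10^-11–10^-5 M) were expressed as % of maximal Ang stimulation, and pD2 was taken as the negative log of the dose giving half-maximal contraction. At least three evaluations were done.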

[3] = target: T3, Type-1 angiotensin II receptor (Bos taurus) (UniProt P25104); assay: Relative affinity for type 1 Angiotensin II receptor of bovine adrenocortical membranes compared to angiotensin
T3 sequence (whole entry): T2 sequence (P25104 whole entry)
Procedure, shortened: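 Bovine adrenocortical membranes were incubated in 25 mM Tris/HCl (100 mM NaCl, 5 mM MgCl2, 0.2% BSA, pH 7.4) with peptide across 5 × 10^-11–10^-5 M and 30 pM [125I]Ang (final) for 45 min at 22 °C. Bound radioactivity was filtered and gamma-counted, with nonspecific binding defined by 1 µM Ang. […] At least three experiments were run in duplicate.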

[4] = target: T4, Type-1 angiotensin II receptor (Oryctolagus cuniculus) (UniProt P34976); assay: Relative affinity compared to the affinity of angiotensin II(Ang=100%) for Angiotensin II receptor, type 1 on rabbit aorta; format: tissue-based
T4 sequence (whole entry): T1 sequence (P34976 whole entry)

| SMILES | Kd [2] [nM] | pD2 (Oryctolagus cuniculus) | RA [3] | further results |
| --- | --- | --- | --- | --- |
| CNCC(=O)N[C@@H](CCCNC(=N)N)C(=O)N[C@H](C(=O)N[C@@H](Cc1ccc(O)cc1)C(=O)N[C@H](C(=O)N[C@@H](Cc1cnc[nH]1)C(=O)N1CCC[C@H]1C(=O)N[C@H](Cc1ccc2ccccc2c1)C(=O)O)C(C)C)C(C)C | 16.6 | – | – | Kb [1]: 7.94 nM |
| CNCC(=O)N[C@@H](CCCN=C(N)N)C(=O)N[C@H](C(=O)N[C@@H](Cc1ccc(O)cc1)C(=O)N[C@H](C(=O)N[C@@H](Cc1c[nH]cn1)C(=O)N1CCC[C@H]1C(=O)N[C@@H](Cc1ccccc1)C(=O)O)C(C)C)C(C)C | – | 8.57 | – | – |
| CCCCCCCCCCCCCCCCCCOc1ccc(C[C@H](NC(=O)[C@@H](NC(=O)[C@H](CCCNC(=N)N)NC(=O)CNC)C(C)C)C(=O)N[C@H](C(=O)N[C@@H](Cc2cnc[nH]2)C(=O)N2CCC[C@H]2C(=O)N[C@@H](Cc2ccccc2)C(=O)O)C(C)C)cc1 (H-[Sar]RVY(X2)VHPF-OH) | 1550 | – | – | – |
| CNCC(=O)N[C@@H](CCCN=C(N)N)C(=O)N[C@H](C(=O)N[C@@H](Cc1ccc(O)cc1)C(=O)N[C@H](C(=O)N[C@@H](Cc1c[nH]cn1)C(=O)N1CCC[C@H]1C(=O)N[C@H](Cc1ccc2ccccc2c1)C(=O)O)C(C)C)C(C)C | – | – | 34.7 | – |
| CCCCCCCCCCCCCCCC(=O)Oc1ccc(C[C@H](NC(=O)[C@@H](NC(=O)[C@H](CCCNC(=N)N)NC(=O)CNC)C(C)C)C(=O)N[C@H](C(=O)N[C@@H](Cc2cnc[nH]2)C(=O)N2CCC[C@H]2C(=O)N[C@H](Cc2ccc3ccccc3c2)C(=O)O)C(C)C)cc1 | 224 | – | – | Kb [1]: 102 nM |
| CCCCCCCCCCCCCCCC(=O)OC[C@H](NC(C)=O)C(=O)N[C@@H](CCCN=C(N)N)C(=O)N[C@H](C(=O)N[C@@H](Cc1ccc(O)cc1)C(=O)N[C@H](C(=O)N[C@@H](Cc1c[nH]cn1)C(=O)N1CCC[C@H]1C(=O)N[C@H](Cc1cccc2ccccc12)C(=O)O)C(C)C)C(C)C | – | – | 0.21 | pA2 [1]: < 5.5; pKd [2]: 5.65 |
| CC(=O)N[C@@H](CO)C(=O)N[C@@H](CCCN=C(N)N)C(=O)N[C@H](C(=O)N[C@@H](Cc1ccc(O)cc1)C(=O)N[C@H](C(=O)N[C@@H](Cc1c[nH]cn1)C(=O)N1CCC[C@H]1C(=O)N[C@H](Cc1cccc2ccccc12)C(=O)O)C(C)C)C(C)C | – | – | 1.78 | pA2 [1]: 6.99; pKd [2]: 6.49 |
| CCCCCCCCCCCCCCCC(=O)OCCC(=O)N[C@@H](CCCN=C(N)N)C(=O)N[C@H](C(=O)N[C@@H](Cc1ccc(O)cc1)C(=O)N[C@H](C(=O)N[C@@H](Cc1c[nH]cn1)C(=O)N1CCC[C@H]1C(=O)N[C@@H](Cc1ccccc1)C(=O)O)C(C)C)C(C)C (X1-RVYVHPF-OH) | 2750 | 5.46 | 0.21 | RA [4]: 0.13 |
| CCCCCCCCCCCCCCCC(=O)Oc1ccc(C[C@H](NC(=O)[C@@H](NC(=O)[C@H](CCCN=C(N)N)NC(=O)CNC)C(C)C)C(=O)N[C@H](C(=O)N[C@@H](Cc2c[nH]cn2)C(=O)N2CCC[C@H]2C(=O)N[C@@H](Cc2ccccc2)C(=O)O)C(C)C)cc1 [listing 1 of 2 here] | 3.55 | – | – | Kb [1]: 36.3 nM |
| CCCCCCCCCCCCCCCC(=O)Oc1ccc(C[C@H](NC(=O)[C@@H](NC(=O)[C@H](CCCN=C(N)N)NC(=O)CNC)C(C)C)C(=O)N[C@H](C(=O)N[C@@H](Cc2c[nH]cn2)C(=O)N2CCC[C@H]2C(=O)N[C@H](Cc2ccc3ccccc3c2)C(=O)O)C(C)C)cc1 | – | – | 2.57 | – |
| CCCCCCCCCCCCCCCC(=O)OC[C@H](NC(C)=O)C(=O)N[C@@H](CCCNC(=N)N)C(=O)N[C@H](C(=O)N[C@@H](Cc1ccc(O)cc1)C(=O)N[C@H](C(=O)N[C@@H](Cc1cnc[nH]1)C(=O)N1CCC[C@H]1C(=O)N[C@@H](Cc1ccccc1)C(=O)O)C(C)C)C(C)C (Ac-S(Palmitoyl)RVYVHPF-OH) | 490 | – | – | – |
| CC(C)[C@H](NC(=O)[C@H](CCCNC(=N)N)NC(=O)[C@@H](N)CO)C(=O)N[C@@H](Cc1ccc(O)cc1)C(=O)N[C@H](C(=O)N[C@@H](Cc1cnc[nH]1)C(=O)N1CCC[C@H]1C(=O)N[C@@H](Cc1ccccc1)C(=O)O)C(C)C (H-SRVYVHPF-OH) | 7.59 | – | – | – |
| CC(C)[C@H](NC(=O)[C@H](CCCN=C(N)N)NC(=O)CCO)C(=O)N[C@@H](Cc1ccc(O)cc1)C(=O)N[C@H](C(=O)N[C@@H](Cc1c[nH]cn1)C(=O)N1CCC[C@H]1C(=O)N[C@H](Cc1ccccc1)C(=O)O)C(C)C | 6460 | – | 0.09 | Kb [1]: 4900 nM |
| CCCCCCCCCCCCCCCC(=O)Oc1ccc(C[C@H](NC(=O)[C@@H](NC(=O)[C@H](CCCN=C(N)N)NC(=O)CNC)C(C)C)C(=O)N[C@H](C(=O)N[C@@H](Cc2c[nH]cn2)C(=O)N2CCC[C@H]2C(=O)N[C@@H](Cc2ccccc2)C(=O)O)C(C)C)cc1 [listing 2 of 2 here] | – | 7.61 | – | – |
| CC[C@H](C)[C@H](NC(=O)[C@H](Cc1ccc(O)cc1)NC(=O)[C@@H](NC(=O)[C@H](CCCNC(=N)N)NC(=O)[C@@H](N)CC(=O)O)C(C)C)C(=O)N[C@@H](Cc1cnc[nH]1)C(=O)N1CCC[C@H]1C(=O)N[C@@H](Cc1ccccc1)C(=O)O [ANGIOTENSIN II] | – | 8.33 | 100 | RA [4]: 100 |
| CCCCCCCCCCCCCCCC(=O)Oc1ccc(C[C@H](NC(=O)[C@@H](NC(=O)[C@H](CCCN=C(N)N)NC(=O)CNC)C(C)C)C(=O)N[C@H](C(=O)N[C@@H](Cc2c[nH]cn2)C(=O)N2CCC[C@H]2C(=O)N[C@H](Cc2ccccc2)C(=O)O)C(C)C)cc1 | – | – | 162 | – |
| CCCCCCCCCCCCCCCC(=O)OC[C@H](NC(C)=O)C(=O)N[C@@H](CCCN=C(N)N)C(=O)N[C@H](C(=O)N[C@@H](Cc1ccc(O)cc1)C(=O)N[C@H](C(=O)N[C@@H](Cc1c[nH]cn1)C(=O)N1CCC[C@H]1C(=O)N[C@@H](Cc1ccccc1)C(=O)O)C(C)C)C(C)C (Ac-S(Palmitoyl)RVYVHPF-OH) | – | <5.5 | 1.17 | – |
| CC(=O)N[C@@H](CO)C(=O)N[C@@H](CCCN=C(N)N)C(=O)N[C@H](C(=O)N[C@@H](Cc1ccc(O)cc1)C(=O)N[C@H](C(=O)N[C@@H](Cc1c[nH]cn1)C(=O)N1CCC[C@H]1C(=O)N[C@@H](Cc1ccccc1)C(=O)O)C(C)C)C(C)C (Ac-SRVYVHPF-OH) | 17.8 | 7.54 | 32.4 | RA [4]: 16.2 |
| CC(C)[C@H](NC(=O)[C@H](CCCN=C(N)N)NC(=O)[C@@H](N)CO)C(=O)N[C@@H](Cc1ccc(O)cc1)C(=O)N[C@H](C(=O)N[C@@H](Cc1c[nH]cn1)C(=O)N1CCC[C@H]1C(=O)N[C@@H](Cc1ccccc1)C(=O)O)C(C)C (H-SRVYVHPF-OH) | – | 7.68 | 75.8 | RA [4]: 22.4 |
| CC(C)[C@H](NC(=O)[C@H](CCCN=C(N)N)NC(=O)CCO)C(=O)N[C@@H](Cc1ccc(O)cc1)C(=O)N[C@H](C(=O)N[C@@H](Cc1c[nH]cn1)C(=O)N1CCC[C@H]1C(=O)N[C@@H](Cc1ccccc1)C(=O)O)C(C)C | 105 | 7.23 | 5.53 | RA [4]: 7.95 |
| CNCC(=O)N[C@@H](CCCN=C(N)N)C(=O)N[C@H](C(=O)N[C@@H](Cc1ccc(O)cc1)C(=O)N[C@H](C(=O)N[C@@H](Cc1c[nH]cn1)C(=O)N1CCC[C@H]1C(=O)N[C@H](Cc1ccccc1)C(=O)O)C(C)C)C(C)C | – | – | 407 | RA [4]: 174 |
